The target of data set [1] is COX-1 (Prostaglandin G/H synthase 1) (Homo sapiens, UniProt P23219). Nature of the data set: Inhibition of human recombinant COX-1 at 10 uM using arachidonic acid as substrate preincubated for 10 mins followed by substrate addition relative to control. As to conditions: recombinant COX-1, probe arachidonic acid.
Data set [2] concerns THP-1. In words: Antiinflammatory activity in LPS-stimulated human THP-1 cells assessed as suppression of PGE2 release at 50 uM incubated for 24 hrs by ELISA relative to control. It counts as functional. The method in brief:
(§1)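 THP-1 monocytes were differentiated with PMA (10 ng/mL, 24 h) and rested 24 h PMA-free. They were then given compound alongside 1 µg/mL LPS for 24 h. PGE₂ in supernatants was measured by ELISA and normalised to the BCA total protein of viable cells. Final DMSO ≤1.0%; at least three independent biological replicates.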

The subject of data set [3] is THP-1. In words: Antiinflammatory activity in LPS-stimulated human THP-1 cells assessed as suppression of PGE2 release at 100 uM incubated for 24 hrs by ELISA relative to control. It counts as functional. The method in brief: as §1
Data set [4] concerns THP-1. Nature of the data set: Antiinflammatory activity in LPS-stimulated human THP-1 cells assessed as suppression of COX-2 mRNA expression at 50 uM incubated for 24 hrs by ELISA relative to control. It counts as functional. As to conditions: in the assay text read “by qPCR” for “by ELISA”. The gist of the method: (§2)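 THP-1 monocytes plated at 1 × 10⁶ cells/mL, differentiated with 10 ng/mL PMA for 24 h, then rested 24 h in PMA-free medium. Cells were treated with compound and LPS stimulation. COX mRNA was quantified by qPCR with TaqMan probes against β-actin as housekeeping gene. Compound stocks in DMSO, final DMSO ≤1.0%.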

For data set [5], the system named is THP-1. Nature of the data set: Antiinflammatory activity in LPS-stimulated human THP-1 cells assessed as suppression of COX-2 mRNA expression at 100 uM incubated for 24 hrs by ELISA relative to control. It counts as functional. To be noted: in the assay text read “by qPCR” for “by ELISA”. The method in brief:
as §2

Data set [6] relates to RAW264.7. Nature of the data set: Inhibition of LPS-induced NO release in mouse RAW264.7 cells at 20 uM when treated with compound and LPS simultaneously measured after 24 hrs by Griess reagent based assay relative to control. Type of data set: functional. The gist of the method: (§3)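 RAW264.7 cells were plated at 4 × 10⁵ cells/mL in phenol-free medium and left 24 h. They then received compound together with LPS (1 µg/mL) for 24 h. Nitrite in supernatants was measured by the Griess reaction and normalised to BCA total protein of viable cells. 1400W at 20 µM served as positive control.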

Data set [7] in a line: Inhibition of LPS-induced iNOS mRNA expression in mouse RAW264.7 cells assessed as downregulation of iNOS mRNA expression at 20 uM by RT-qPCR analysis relative to control. It counts as functional. The gist of the method: (§4)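 RAW264.7 cells were kept in high-glucose DMEM with 10% FBS. They were treated with compound alongside LPS stimulation. iNOS, TNF-α and IL-1β mRNA were quantified by qPCR using TaqMan probes, with β-actin as housekeeping gene, and expressed relative to LPS control. Final DMSO ≤1.0%.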

Data set [8] has as its system RAW264.7. In words: Inhibition of LPS-induced iNOS mRNA expression in mouse RAW264.7 cells assessed as downregulation of iNOS mRNA expression at 50 uM by RT-qPCR analysis relative to control. It counts as functional, cell-based. The method in brief: as §4
Data set [9] is described as follows: Inhibition of LPS-induced IL-1 beta mRNA expression in mouse RAW264.7 cells at 20 uM by RT-qPCR analysis relative to control. Type of data set: functional. The gist of the method:
as §4

The nature of data set [10]: Inhibition of LPS-induced IL-1 beta mRNA expression in mouse RAW264.7 cells at 50 uM by RT-qPCR analysis relative to control. It counts as functional. The method in brief: as §4
The nature of data set [11]: Inhibition of LPS-induced TNF alpha mRNA expression in mouse RAW264.7 cells at 20 uM by RT-qPCR analysis relative to control. Type of data set: functional. The method in brief:
as §4

Data set [12] is described as follows: Inhibition of LPS-induced TNF alpha mRNA expression in mouse RAW264.7 cells at 50 uM by RT-qPCR analysis relative to control. Type of data set: functional. The method in brief: as §4
The subject of a further data set is MCF7. Nature of the data set: Cytotoxicity against human MCF7 cells assessed as cell viability at 100 uM after 48 hrs by MTT assay relative to control. As to conditions: read-out: Activity. It counts as functional. The gist of the method: (§5)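 Cells in exponential growth were seeded at 5 × 10⁴ cells/mL, held 24 h at 37 °C, then exposed to compound for 48 h. MTT was added to 1 mg/mL final for 2 h. Formazan was dissolved in DMSO and read at 570 nm, with 620 nm background subtraction. Final DMSO ≤1.0%; viability reported as percentage of control.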

A further data set relates to PC-3. Nature of the data set: Cytotoxicity against human PC-3 cells assessed as cell viability at 100 uM after 48 hrs by MTT assay relative to control. Type of data set: functional. To be noted: read-out: Activity. The method in brief:
as §5

The test system of another data set is HT-29. Nature of the data set: Cytotoxicity against human HT-29 cells assessed as cell viability at 100 uM after 48 hrs by MTT assay relative to control. Type of data set: functional. To be noted: read-out: Activity. The method in brief:
as §5

For data set [13], the system named is RAW264.7. Nature of the data set: Inhibition of LPS-induced NO release in mouse RAW264.7 cells at 50 uM when treated with compound and LPS simultaneously measured after 24 hrs by Griess reagent based assay relative to control. It counts as functional. The method in brief: as §3
Data set [14] concerns the target T1, Prostaglandin G/H synthase 2 (Homo sapiens) (UniProt P35354).
T1 sequence (whole entry): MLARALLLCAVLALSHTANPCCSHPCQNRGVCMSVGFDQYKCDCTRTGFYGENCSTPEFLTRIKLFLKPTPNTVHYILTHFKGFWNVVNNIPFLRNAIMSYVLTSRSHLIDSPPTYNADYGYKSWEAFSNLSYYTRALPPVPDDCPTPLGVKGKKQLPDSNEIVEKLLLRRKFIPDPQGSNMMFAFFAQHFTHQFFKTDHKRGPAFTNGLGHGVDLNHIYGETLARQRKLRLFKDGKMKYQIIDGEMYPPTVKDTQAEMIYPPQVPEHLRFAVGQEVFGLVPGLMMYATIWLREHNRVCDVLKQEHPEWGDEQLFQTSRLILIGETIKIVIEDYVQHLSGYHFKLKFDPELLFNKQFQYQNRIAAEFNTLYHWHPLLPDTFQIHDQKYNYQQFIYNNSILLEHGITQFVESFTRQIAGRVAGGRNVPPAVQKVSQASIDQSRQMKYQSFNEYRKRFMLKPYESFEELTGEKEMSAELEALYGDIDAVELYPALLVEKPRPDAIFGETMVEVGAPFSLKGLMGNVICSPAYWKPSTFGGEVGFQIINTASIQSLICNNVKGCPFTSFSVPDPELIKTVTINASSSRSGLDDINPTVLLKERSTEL
In words: Inhibition of human recombinant COX-2 at 1 uM using arachidonic acid as substrate preincubated for 10 mins followed by substrate addition relative to control.

Calls of active or inactive are those of the source. The calls are words filed in the database; no cut-off is given here.

Sequence of COX-1 (Prostaglandin G/H synthase 1) (P23219 whole entry): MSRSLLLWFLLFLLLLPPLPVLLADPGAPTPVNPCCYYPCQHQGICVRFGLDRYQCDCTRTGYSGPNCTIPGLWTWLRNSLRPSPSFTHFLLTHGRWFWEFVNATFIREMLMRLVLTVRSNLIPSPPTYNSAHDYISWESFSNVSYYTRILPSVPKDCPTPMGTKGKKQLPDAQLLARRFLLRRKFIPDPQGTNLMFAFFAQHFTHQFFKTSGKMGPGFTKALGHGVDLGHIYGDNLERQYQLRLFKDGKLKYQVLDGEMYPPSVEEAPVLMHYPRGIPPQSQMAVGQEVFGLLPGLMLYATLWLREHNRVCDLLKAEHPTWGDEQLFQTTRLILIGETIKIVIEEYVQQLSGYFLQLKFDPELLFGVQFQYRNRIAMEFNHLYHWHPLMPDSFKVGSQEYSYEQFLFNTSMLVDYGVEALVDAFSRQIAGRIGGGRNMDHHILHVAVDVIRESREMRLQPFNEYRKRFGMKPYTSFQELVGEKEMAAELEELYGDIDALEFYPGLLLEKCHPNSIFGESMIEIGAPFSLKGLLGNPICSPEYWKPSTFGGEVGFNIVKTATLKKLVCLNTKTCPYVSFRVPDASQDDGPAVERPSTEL

With `CC(C)Oc1cc(NC(=O)c2ccc(F)cc2)ccc1NS(C)(=O)=O`, in [1], the inhibition at 10 µM stood at 27.2%. Further, the Activity with THP-1 [2] is 67%; in the data set on THP-1 [3], 68%; in the data set on THP-1 [4], 53%; with THP-1 [5], 61%. Besides, the inhibition at 20 µM in the data set with RAW264.7 [6] came to 43%; in data set [7], 40%; in data set [9], 45%; in [11] it was 44%. The inhibition entry in the data set on RAW264.7 [8] is “Active”. In addition, the inhibition at 50 µM in [10] is 51%; in [12] it was 57%; in the data set on RAW264.7 [13], 46.4%. Moreover, the viability at 100 µM with MCF7 is 110%; in the data set on PC-3, 79.4%; in the data set with HT-29, 49.6%. The inhibition in data set [14] turned out to be 72.8%.

The record behind these values is ChEMBL document CHEMBL4842330, “New nimesulide derivatives with amide/sulfonamide moieties: Selective COX-2 inhibition and antitumor effects” (Eur J Med Chem, 2021).
